# Assay outcomes deposited in PubChem BioAssay by several laboratories.
# CCR6 antagonist: blocks CCL20-driven beta-arrestin recruitment at human CCR6. P51684. CHO-K1 CCR6 PathHunter beta-arrestin, luminescence, CCL20-stimulated. inhibition, % at 20 µM. 0.49% of 340,000 active. AID 493098;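 active = compounds whose inhibition of the agonist-driven luminescence signal at 20 µM reaches about 50%, limit read from the data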;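 also: cells stimulated with CCL20 at 14 nM final; plate controls were DMSO with CCL20 for no effect and DMSO without agonist for full effect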
# APJ antag: APJ receptor antagonism. inhibition, % at 20 µM. P35414. CHO-K1 APJ beta-arrestin complementation, luminescence. 0.32% of 330,000 active;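 active = inhibition above about 40% at 20 µM, limit read from the data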;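 also: cells challenged with 10 nM apelin-13 agonist together with compound; plate controls were apelin-13 plus DMSO wells for no effect and DMSO wells lacking apelin-13 for full effect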
# APJ agonist: APJ receptor agonism | CHO-K1 APJ PathHunter beta-arrestin, luminescence; 0% DMSO wells, 100% apelin | activation, % at 20 µM | 0.11% of 330,000 active | AID 2520;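 active = activation more than six SD over the plate average, tested at 20 µM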;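 also: 0% = DMSO alone and 100% = apelin-13 at 10 nM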
#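 Assay system: CHO-K1 APJ beta-arrestin complementation cell line / Compound: single test compound dose, 20 µM final, 1% DMSO / Times: overnight seeding, 90 min compound at 25 °C, 1 h detection / Technique: beta-gal luminescence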
# CXCR6 block: blocks human CXCR6 beta-arrestin recruitment | O00574 | 0.36% of 360,000 active | AID 602244 | CHO-K1 PathHunter CXCR6 beta-arrestin, luminescence | inhibition, % at 20 µM; in the data active = inhibition above about 34%, passing the limit was not always enough;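 also: antagonist mode with CXCL16 agonist at 10 nM final; 0% = 10 nM CXCL16 with DMSO and 100% = unstimulated wells without agonist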
# Target sequence (O00574 whole entry, looked up): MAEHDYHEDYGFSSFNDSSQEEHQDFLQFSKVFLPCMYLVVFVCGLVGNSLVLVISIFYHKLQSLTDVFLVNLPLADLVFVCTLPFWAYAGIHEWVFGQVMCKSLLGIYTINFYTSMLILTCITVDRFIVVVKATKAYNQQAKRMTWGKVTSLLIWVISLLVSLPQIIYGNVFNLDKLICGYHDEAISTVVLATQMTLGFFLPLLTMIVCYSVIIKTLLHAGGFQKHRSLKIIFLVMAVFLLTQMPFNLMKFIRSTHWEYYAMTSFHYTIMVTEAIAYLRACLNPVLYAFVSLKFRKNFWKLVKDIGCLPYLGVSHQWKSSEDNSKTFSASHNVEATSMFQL
# m5-HT2A agonist: agonists of mouse serotonin 5-HT2A receptor (HTR2A); P35363; CHO-K1 mHTR2A beta-arrestin complementation, luminescence; percent of 30 µM serotonin response; activation, % at 7.6 µM; 0.66% of 360,000 active; AID 624169;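 active = activation above a run cutoff, the mean activation of all tested compounds plus 3 SD, cut at about 14% in these data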;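 also: 0% = plate median of compound wells and 100% = 30 µM serotonin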
# EBI2 block: antagonists of human EBI2 receptor | EBI2 beta-arrestin recruitment, luminescence, 7a,25-OHC stimulated | inhibition, % at 5 µM | 0.81% of 360,000 active | AID 651636; in the data active = inhibition above about 38%;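 also: enzyme fragment complementation signal reports receptor beta-arrestin coupling in cells; 0% = agonist plus DMSO wells and 100% = wells without agonist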
# APJ antag conf: confirmation of human APJ apelin receptor antagonists; shares compounds with APJ antag; APJ beta-arrestin recruitment, luminescence, antagonist mode; inhibition, % at 20 µM; 66% of 950 active; AID 2766; in the data active = inhibition above about 50%
# CXCR6 antag conf: confirmation of human CXCR6 receptor antagonists. shares compounds with CXCR6 block. CHO-K1 CXCR6 PathHunter beta-arrestin, luminescence. inhibition, % at 20 µM. 65% of 700 active;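 active = mean inhibition over four retests above 40%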;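 also: receptor stimulated with 10 nM CXCL16 agonist; beta-galactosidase fragment complementation upon beta-arrestin recruitment to receptor; plate controls were CXCL16 plus DMSO for no effect and DMSO without CXCL16 for full effect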
# An asterisk follows results filed as active; x = not tested or not shown. The list is not random: actives were taken first. Their share in the collection is about 2.1%.
SMILES,CCR6 antagonist,APJ antag,APJ agonist,CXCR6 block,m5-HT2A agonist,EBI2 block,APJ antag conf,CXCR6 antag conf
COc1cc(/C=C/c2ccc3cccc(O)c3n2)cc(OC)c1OC,77*,49*,-11,72*,-5,62*,58*,85*
COCc1cc(=O)[nH]c(Nc2nc3ccc(C)cc3o2)n1,41,52*,-9,46*,-3,5,54*,47*
O=c1ccn(Cc2ccccc2)c(SCc2ccccc2)n1,6,x,x,7,2,4,x,x
Cc1ccc2c(c1)N(CCCC(=O)NCC1COc3ccccc3O1)C(=O)CO2 (stereo not given),4,-18,-4,-7,1,-2,x,x
O=C(CSc1ncnc2c1cnn2-c1ccccc1)Nc1ccccc1,11,54*,2,0,-3,-1,27,x
COc1ccc(Cn2nnnc2C(c2cc(OC)ccc2OC)N2CCC(C(N)=O)CC2)cc1 (stereo not given),-3,43*,-1,-2,-3,-6,20,x
CN(C)c1ccc(/C=C2\N=C(c3ccc(Cl)c([N+](=O)[O-])c3)NC2=O)cc1,63*,52*,-10,45*,4,37,104*,x
CCOc1ccccc1N1C(=O)c2cccnc2C1=O,-8,12,-2,-6,6,-2,x,x
CC(C)Cc1cc(C(=O)N2CCC(N3CCC(C(=O)N4CCOCC4)CC3)CC2)n[nH]1,8,-6,-2,-4,-5,2,x,x
CN(c1ccccc1)S(=O)(=O)c1ccc(NC(=O)c2nc(S(C)(=O)=O)ncc2Cl)cc1,97*,61*,-6,94*,-7,41,111*,85*
CCOc1ccccc1N(C(=O)c1snc(C(N)=O)c1N)C(C(=O)NC1CCCC1)c1ccco1 (stereo not given),9,13,-1,7,-6,7,x,x
O=c1ccc2ccccc2c2ccccc12,x,x,x,31*,-1,-40,x,31
CCCNC(=O)c1nnsc1S(=O)(=O)c1ccc(Cl)cc1,74*,23,-3,65*,-3,12,x,83*
Cc1cc(NCc2ccccn2)n2c(nc3ccccc32)c1C#N,-7,x,x,-15,-3,-8,x,x
O=C(c1ccc(-n2nc(C(F)(F)F)c3c2CCCC3)cc1)N1CCOCC1,18,-2,-2,47*,7,-8,x,-14
CC1(C)SC(=S)N(NC(=O)Nc2ccccc2)C1N(O)C(=O)Nc1ccccc1 (stereo not given),-10,-1,10,-7,1,6,x,x
COc1ccc(NC(=O)Cn2nnc(C(=O)NCc3cccc(OC)c3)c2N)cc1,-1,12,8,-2,2,-6,x,x
O=C(O)c1cccc(Nc2ccncc2[N+](=O)[O-])c1,3,18,-4,1,10,-2,x,x
O=C(NCc1ccc(F)cc1)C1CCN(c2cnccn2)CC1,-8,2,-2,0,1,-8,x,x
CC(C)c1ccc(NC(=O)C2CCN(S(=O)(=O)c3ccc4c(c3)NC(=O)CO4)CC2)cc1,-4,-8,-2,-10,-12,-1,x,x
c1ccc(C[C@H]2CN=C(Nc3ccccc3)N2CC2CCCCC2)cc1,14,16,-3,0,-5,11,x,x
CCn1c(Cl)c(C=O)s/c1=N\S(=O)(=O)c1ccccc1,105*,96*,0,89*,-9,32,105*,105*
COc1ccc(Cl)cc1/C=C1/C(=O)ON=C1C,-16,6,-2,-16,-1,-1,x,x
CC(C)C1N(C(=O)N(C)C)CCN1S(=O)(=O)c1ccccc1 (stereo not given),7,10,-3,3,3,-3,x,x
